Consider two compounds from ChEMBL document CHEMBL1126582, “Symmetry-based inhibitors of HIV protease. Structure-activity studies of acylated 2,4-diamino-1,5-diphenyl-3-hydroxypentane and 2,5-diamino-1,6-diphenylhexane-3,4-diol” (J Med Chem, 1993).

Values after ≈ are worked out from the molar mass of the structure shown.

Data set [1] in a line: t1/2 in rats after IV dose (5 mg/kg). Format: ADME, organism-based. Particulars: rat, in vivo. The method in brief:
(§1)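 Rats in groups of eight: four dosed 5 mg/kg intravenously, four 10 mg/kg orally. Dosing solutions were 5 mg/mL in 20% ethanol/5% glucose in water with 2 molar equiv HCl (1 equiv HCl or 2 equiv methanesulfonic acid for some). Terminal t1/2 from the IV arm (n = 4). Cmax was the peak plasma level after oral dosing (n = 4). Bioavailability was AUCoral/2 × AUCiv over 0-6 h.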

Data set [2] in a line: Estimated solubility (buffer pH 7.4). Format: ADME. Particulars: read-out: S. The method in brief: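 Solubility was estimated in pH 7.4 phosphate buffer.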
The subject of data set [3] is Human immunodeficiency virus 1. Put plainly: In vitro for inhibition of cytopathic effect of HIV-1 3B in MT-4 lymphocytes. Format: functional, organism-based. The method in brief:
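MT-4 lymphocytes were infected with HIV-1 3B at an MOI of either 0.001 or 0.032 tissue culture infective dose per cell. EC50 is the concentration preventing 50% of viral cytopathic effect, from a single triplicate assay. No effect means no activity up to 100 μM or up to the cytotoxic concentration.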

A short description of data set [4]: % bioavailability in rat after oral dose (10 mg/kg) 0 - 6 h. Format: ADME, organism-based. Particulars: in vivo. The method, boiled down:
as §1

Data set [5] is described as follows: Cmax in plasma after oral dose (10 mg/kg). Further details: dose 10 mg/kg, route oral. The format is ADME, organism-based. The method in brief: as §1
For data set [6], the system named is MT4. Put plainly: In vitro for cytotoxicity in MT-4 lymphocytes in the absence of HIV infection. Format: functional. As to conditions: Homo sapiens. The method in brief:
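Uninfected MT-4 lymphocytes were cultured with compound. CC50 is the concentration at which 50% of cells remain viable.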

The target of data set [7] is Human immunodeficiency virus type 1 protease (Human immunodeficiency virus 1, UniProt Q72874). In words: Inhibition of purified recombinant HIV-1 protease in a fluorogenic assay. The method in brief:
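Purified recombinant HIV-1 protease, with cleavage of the fluorogenic substrate DABCYL-[…]-Pro-Ile-Val-Gln-EDANS as read-out. Value is the inhibitor concentration giving 50% inhibition of protease activity.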

`CC(C)[C@H](NC(=O)OCc1ccccn1)C(=O)N[C@@H](Cc1ccccc1)C(O)[C@H](Cc1ccccc1)NC(=O)[C@H](NC(=O)OCc1ccccn1)C(C)C` (some centres undefined) showed a half-life in data set [1] of 1.9 h. Further, the solubility in data set [2] is 51 µg/mL (≈ 69 µM). In data set [3], this compound registered an EC50 of 4.5 µM. For the same compound, the bioavailability in data set [4] amounted to 19%. The same compound showed a Cmax in data set [5] of 1600 nM. The same compound showed a 50% cytotoxic concentration (CC50) in data set [6] of 57 µM. Further, the IC50 in data set [7] was found to be 0.0048 µM.

Compound `CC(C)[C@H](NC(=O)N(C)Cc1ccccn1)C(=O)N[C@@H](Cc1ccccc1)C(O)[C@H](Cc1ccccc1)NC(=O)[C@H](NC(=O)N(C)Cc1ccccn1)C(C)C` (some centres undefined) showed a half-life in data set [1] of 0.45 h. Moreover, the solubility in data set [2] was 167 µg/mL (≈ 218 µM). Moreover, in data set [3], it took 25 µM to reach a half-maximal effect (EC50). The compound also displayed a bioavailability in data set [4] of 11%. In addition, the Cmax in data set [5] amounted to 1500 nM. In data set [6], this compound registered a CC50 of over 100 µM. Also, the IC50 in data set [7] was found to be 0.043 µM.
